Among the data in ChEMBL document CHEMBL4346670, “Discovery of Novel Janus Kinase (JAK) and Histone Deacetylase (HDAC) Dual Inhibitors for the Treatment of Hematological Malignancies” (J Med Chem, 2019) are IC50 values, retold here.

The target of assay [1] is Tyrosine-protein kinase JAK2 (Homo sapiens, UniProt O60674). Put plainly: Inhibition of recombinant human JAK2 using Ulight-CAGAGAIETDKEYYTVKD as substrate measured after 60 mins by LANCE assay.
For assay [2], the target named is Histone deacetylase. Nature of the assay: Inhibition of HDAC in human HeLa nuclear extract using Boc-Lys(acetyl)-AMC as substrate preincubated for 5 mins followed by substrate addition and measured after 30 mins by fluorescence assay. In kind it is cell-based.
In assay [3] the target is Histone deacetylase 2 (Homo sapiens, UniProt Q92769). Nature of the assay: Inhibition of HDAC2 (unknown origin) using Boc-Lys(acetyl)-AMC as substrate preincubated for 5 mins followed by substrate addition and measured after 30 mins by fluorescence assay.
Assay [4] has as its target T1, Protein deacetylase HDAC6 (Homo sapiens, UniProt Q9UBN7).
T1 sequence (Q9UBN7 whole entry): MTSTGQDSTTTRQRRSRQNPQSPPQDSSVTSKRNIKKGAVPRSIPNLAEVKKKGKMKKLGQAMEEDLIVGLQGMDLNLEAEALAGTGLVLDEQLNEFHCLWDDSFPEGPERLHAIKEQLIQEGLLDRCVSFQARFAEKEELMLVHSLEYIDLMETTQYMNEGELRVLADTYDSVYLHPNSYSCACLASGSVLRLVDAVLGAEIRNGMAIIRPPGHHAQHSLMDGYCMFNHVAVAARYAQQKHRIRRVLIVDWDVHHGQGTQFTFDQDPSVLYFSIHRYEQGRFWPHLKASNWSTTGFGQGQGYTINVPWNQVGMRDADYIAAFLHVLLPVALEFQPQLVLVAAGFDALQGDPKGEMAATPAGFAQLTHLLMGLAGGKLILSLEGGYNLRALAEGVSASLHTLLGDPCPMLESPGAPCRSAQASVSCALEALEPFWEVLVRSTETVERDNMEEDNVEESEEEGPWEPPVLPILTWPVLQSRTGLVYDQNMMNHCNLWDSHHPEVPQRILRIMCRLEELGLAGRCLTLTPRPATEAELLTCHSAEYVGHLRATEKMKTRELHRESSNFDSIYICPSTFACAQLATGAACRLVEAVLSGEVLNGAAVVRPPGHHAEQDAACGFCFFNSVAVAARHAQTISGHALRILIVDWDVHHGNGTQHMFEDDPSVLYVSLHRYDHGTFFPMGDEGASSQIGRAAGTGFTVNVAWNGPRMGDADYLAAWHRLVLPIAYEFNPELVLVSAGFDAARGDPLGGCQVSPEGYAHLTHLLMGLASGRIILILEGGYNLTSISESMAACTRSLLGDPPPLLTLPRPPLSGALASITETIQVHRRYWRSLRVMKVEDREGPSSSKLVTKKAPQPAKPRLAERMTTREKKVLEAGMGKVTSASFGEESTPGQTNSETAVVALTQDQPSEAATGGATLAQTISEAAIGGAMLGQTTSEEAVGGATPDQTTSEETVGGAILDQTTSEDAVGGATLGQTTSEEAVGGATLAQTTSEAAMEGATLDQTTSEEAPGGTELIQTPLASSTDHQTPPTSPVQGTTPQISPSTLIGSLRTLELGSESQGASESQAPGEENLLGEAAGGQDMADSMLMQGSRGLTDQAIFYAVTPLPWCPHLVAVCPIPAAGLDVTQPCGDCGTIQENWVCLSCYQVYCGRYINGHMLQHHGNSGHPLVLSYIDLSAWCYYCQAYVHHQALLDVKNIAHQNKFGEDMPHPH
Put plainly: Inhibition of HDAC6 (unknown origin) using Boc-Lys(acetyl)-AMC as substrate preincubated for 5 mins followed by substrate addition and measured after 30 mins by fluorescence assay.

The target of assay [5] is T2, Histone deacetylase 8 (Homo sapiens, UniProt Q9BY41).
T2 sequence (Q9BY41 whole entry): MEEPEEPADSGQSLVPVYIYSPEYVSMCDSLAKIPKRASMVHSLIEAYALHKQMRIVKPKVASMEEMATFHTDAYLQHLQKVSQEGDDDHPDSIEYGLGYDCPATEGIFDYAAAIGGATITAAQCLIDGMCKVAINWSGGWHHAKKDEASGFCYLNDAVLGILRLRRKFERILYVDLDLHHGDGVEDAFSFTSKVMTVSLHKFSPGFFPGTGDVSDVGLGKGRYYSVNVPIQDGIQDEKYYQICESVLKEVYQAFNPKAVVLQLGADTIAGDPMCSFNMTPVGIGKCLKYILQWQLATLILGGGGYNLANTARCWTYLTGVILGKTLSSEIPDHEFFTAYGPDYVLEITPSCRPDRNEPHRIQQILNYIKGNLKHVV
Put plainly: Inhibition of HDAC8 (unknown origin) using Boc-Lys(trifluoroacetyl)-AMC as substrate preincubated for 5 mins followed by substrate addition and measured after 30 mins by fluorescence assay.

Assay [6] deals with K562. Put plainly: Antiproliferative activity against human K562 cells assessed as reduction in cell viability after 48 hrs by MTT assay. In kind it is functional, cell-based. Conditions: K562, 48 h.
For assay [7], the system named is HEL. Nature of the assay: Antiproliferative activity against HEL cells harboring JAK2 V617F mutant assessed as reduction in cell viability after 48 hrs by MTT assay. In kind it is functional, cell-based. Conditions: Homo sapiens.
The test system of assay [8] is MOLT-4. Nature of the assay: Antiproliferative activity against human MOLT4 cells assessed as reduction in cell viability after 48 hrs by MTT assay. In kind it is functional, cell-based. Conditions: MOLT-4, 48 h. In outline:
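Cells kept in RPMI1640 with 10% FBS at 37 °C, 5% CO2. Seeded and grown for 12 h, then exposed to a range of compound concentrations for 48 h. 0.5% MTT added for 4 h, formazan dissolved in DMSO, absorbance read at 570 nm.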

Assay [9] concerns Jurkat. Nature of the assay: Antiproliferative activity against human Jurkat cells assessed as reduction in cell viability after 48 hrs by MTT assay. In kind it is functional, cell-based.
The target of assay [10] is Tyrosine-protein kinase JAK1 (Homo sapiens, UniProt P23458). Put plainly: Inhibition of recombinant human JAK1 using Ulight-CAGAGAIETDKEYYTVKD as substrate measured after 60 mins by LANCE assay. In outline: (§1)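 Human recombinant JAK enzyme assays run by a contract lab. IC50 was taken from a non-linear curve fit, with all parameters allowed to float. Assays were run in replicate (n>2) and reported as mean ± SD.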

The target in assay [11] is T3, Tyrosine-protein kinase JAK3 (Homo sapiens, UniProt P52333).
T3 sequence (P52333 whole entry): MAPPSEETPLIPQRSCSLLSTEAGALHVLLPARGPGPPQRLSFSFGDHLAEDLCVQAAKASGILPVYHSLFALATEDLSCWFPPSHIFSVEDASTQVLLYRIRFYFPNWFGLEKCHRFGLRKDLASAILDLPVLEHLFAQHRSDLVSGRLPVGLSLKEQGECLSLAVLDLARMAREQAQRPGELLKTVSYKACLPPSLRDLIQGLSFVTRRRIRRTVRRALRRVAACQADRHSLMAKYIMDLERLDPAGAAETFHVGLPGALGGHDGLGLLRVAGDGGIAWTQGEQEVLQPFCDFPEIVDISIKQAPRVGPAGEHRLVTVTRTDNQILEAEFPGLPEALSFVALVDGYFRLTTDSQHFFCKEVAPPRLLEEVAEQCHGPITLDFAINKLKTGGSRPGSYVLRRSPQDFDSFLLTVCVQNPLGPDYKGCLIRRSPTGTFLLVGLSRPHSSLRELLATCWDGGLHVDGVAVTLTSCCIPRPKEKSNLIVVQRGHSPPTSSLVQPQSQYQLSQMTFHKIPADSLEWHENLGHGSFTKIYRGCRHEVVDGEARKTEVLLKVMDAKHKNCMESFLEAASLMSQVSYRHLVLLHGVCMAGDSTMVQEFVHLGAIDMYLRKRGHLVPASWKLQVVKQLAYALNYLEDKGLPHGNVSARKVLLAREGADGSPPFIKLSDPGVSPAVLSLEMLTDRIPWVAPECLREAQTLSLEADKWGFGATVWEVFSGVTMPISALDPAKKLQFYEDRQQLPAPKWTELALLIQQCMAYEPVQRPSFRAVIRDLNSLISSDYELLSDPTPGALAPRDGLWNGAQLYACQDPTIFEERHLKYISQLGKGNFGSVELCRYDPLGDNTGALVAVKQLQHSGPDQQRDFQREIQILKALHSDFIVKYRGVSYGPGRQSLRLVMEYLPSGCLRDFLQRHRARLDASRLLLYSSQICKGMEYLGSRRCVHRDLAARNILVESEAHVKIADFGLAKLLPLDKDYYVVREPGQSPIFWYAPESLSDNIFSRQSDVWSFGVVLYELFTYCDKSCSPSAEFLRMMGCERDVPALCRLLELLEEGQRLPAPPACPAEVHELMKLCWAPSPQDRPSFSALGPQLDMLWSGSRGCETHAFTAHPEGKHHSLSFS
Put plainly: Inhibition of recombinant human JAK3 using Ulight-CAGAGAIETDKEYYTVKD as substrate measured after 60 mins by LANCE assay.

Assay [12] deals with Non-receptor tyrosine-protein kinase TYK2 (Homo sapiens, UniProt P29597). Nature of the assay: Inhibition of recombinant human TYK2 using Ulight-CAGAGAIETDKEYYTVKD as substrate measured after 60 mins by LANCE assay. In outline: as §1

SMILES strings stand for the structures.

Sequence of Tyrosine-protein kinase JAK2 (O60674 whole entry): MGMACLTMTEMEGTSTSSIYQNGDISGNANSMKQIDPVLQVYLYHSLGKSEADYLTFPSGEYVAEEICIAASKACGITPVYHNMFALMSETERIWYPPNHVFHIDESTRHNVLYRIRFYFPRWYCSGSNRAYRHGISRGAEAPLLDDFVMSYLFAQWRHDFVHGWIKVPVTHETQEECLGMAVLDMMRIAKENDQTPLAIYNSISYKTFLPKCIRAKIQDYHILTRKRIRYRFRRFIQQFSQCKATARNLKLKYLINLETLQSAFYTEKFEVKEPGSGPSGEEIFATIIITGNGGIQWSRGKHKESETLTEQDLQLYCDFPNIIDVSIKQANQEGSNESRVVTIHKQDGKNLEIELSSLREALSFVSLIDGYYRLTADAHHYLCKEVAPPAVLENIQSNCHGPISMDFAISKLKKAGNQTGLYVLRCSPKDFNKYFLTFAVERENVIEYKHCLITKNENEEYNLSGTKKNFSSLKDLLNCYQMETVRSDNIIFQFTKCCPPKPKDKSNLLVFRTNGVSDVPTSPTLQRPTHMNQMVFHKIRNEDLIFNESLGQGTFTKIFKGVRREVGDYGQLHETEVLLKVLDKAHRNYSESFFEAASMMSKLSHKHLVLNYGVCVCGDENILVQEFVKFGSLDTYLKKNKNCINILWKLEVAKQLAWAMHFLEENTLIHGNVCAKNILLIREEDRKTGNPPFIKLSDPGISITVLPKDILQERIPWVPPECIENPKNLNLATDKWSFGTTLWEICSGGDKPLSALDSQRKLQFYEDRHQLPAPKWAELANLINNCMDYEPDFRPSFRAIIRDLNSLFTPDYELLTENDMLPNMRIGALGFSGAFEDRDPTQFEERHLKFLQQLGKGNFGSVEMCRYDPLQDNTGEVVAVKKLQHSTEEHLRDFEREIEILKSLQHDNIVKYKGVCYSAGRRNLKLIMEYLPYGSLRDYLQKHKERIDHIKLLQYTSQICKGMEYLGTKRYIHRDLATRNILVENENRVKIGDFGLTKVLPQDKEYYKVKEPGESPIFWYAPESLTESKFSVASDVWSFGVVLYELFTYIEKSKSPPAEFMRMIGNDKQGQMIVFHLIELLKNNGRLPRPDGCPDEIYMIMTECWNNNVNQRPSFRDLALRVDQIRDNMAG
Sequence of Histone deacetylase 2 (Q92769 whole entry): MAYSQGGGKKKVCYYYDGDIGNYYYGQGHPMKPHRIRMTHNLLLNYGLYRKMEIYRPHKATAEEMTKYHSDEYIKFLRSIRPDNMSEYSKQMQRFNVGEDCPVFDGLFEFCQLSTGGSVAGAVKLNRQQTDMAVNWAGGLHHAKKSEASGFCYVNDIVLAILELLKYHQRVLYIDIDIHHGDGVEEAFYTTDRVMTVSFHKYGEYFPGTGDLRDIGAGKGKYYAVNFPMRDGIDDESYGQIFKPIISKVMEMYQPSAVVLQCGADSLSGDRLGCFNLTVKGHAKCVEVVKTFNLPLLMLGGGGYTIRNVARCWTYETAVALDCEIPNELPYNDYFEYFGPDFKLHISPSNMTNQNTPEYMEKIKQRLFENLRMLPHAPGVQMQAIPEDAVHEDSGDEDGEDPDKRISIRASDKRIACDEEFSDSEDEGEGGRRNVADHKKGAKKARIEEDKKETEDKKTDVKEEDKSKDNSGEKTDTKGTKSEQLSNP
Sequence of Tyrosine-protein kinase JAK1 (P23458 whole entry): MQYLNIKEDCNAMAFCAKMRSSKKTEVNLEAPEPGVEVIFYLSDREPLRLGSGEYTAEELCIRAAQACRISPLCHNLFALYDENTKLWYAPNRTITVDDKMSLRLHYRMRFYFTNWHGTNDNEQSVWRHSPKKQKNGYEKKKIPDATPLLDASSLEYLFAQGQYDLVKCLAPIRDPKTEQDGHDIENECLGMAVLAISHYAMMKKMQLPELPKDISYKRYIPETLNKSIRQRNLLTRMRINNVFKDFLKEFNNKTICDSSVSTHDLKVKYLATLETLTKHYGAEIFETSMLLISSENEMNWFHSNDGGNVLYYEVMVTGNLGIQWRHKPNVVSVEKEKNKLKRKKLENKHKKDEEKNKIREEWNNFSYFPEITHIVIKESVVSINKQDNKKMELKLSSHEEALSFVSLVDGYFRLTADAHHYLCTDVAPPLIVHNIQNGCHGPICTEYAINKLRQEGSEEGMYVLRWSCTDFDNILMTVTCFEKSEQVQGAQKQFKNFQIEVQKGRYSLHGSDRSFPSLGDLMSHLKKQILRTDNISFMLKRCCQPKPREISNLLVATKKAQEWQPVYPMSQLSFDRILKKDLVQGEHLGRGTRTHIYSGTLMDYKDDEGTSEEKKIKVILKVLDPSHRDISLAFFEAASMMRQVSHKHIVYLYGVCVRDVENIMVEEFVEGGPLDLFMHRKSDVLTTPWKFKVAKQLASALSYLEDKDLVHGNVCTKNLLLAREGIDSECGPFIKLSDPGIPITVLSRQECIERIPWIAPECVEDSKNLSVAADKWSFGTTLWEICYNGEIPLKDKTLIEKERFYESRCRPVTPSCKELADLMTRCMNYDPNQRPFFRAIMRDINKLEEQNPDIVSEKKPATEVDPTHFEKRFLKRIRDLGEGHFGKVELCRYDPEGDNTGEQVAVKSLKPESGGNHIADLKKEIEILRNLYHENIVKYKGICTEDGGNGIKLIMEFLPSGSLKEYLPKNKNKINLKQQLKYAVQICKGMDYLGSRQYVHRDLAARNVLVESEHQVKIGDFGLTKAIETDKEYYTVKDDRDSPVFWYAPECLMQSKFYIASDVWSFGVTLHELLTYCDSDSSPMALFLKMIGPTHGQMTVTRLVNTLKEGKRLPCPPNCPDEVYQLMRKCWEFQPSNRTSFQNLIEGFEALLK
Sequence of Non-receptor tyrosine-protein kinase TYK2 (P29597 whole entry): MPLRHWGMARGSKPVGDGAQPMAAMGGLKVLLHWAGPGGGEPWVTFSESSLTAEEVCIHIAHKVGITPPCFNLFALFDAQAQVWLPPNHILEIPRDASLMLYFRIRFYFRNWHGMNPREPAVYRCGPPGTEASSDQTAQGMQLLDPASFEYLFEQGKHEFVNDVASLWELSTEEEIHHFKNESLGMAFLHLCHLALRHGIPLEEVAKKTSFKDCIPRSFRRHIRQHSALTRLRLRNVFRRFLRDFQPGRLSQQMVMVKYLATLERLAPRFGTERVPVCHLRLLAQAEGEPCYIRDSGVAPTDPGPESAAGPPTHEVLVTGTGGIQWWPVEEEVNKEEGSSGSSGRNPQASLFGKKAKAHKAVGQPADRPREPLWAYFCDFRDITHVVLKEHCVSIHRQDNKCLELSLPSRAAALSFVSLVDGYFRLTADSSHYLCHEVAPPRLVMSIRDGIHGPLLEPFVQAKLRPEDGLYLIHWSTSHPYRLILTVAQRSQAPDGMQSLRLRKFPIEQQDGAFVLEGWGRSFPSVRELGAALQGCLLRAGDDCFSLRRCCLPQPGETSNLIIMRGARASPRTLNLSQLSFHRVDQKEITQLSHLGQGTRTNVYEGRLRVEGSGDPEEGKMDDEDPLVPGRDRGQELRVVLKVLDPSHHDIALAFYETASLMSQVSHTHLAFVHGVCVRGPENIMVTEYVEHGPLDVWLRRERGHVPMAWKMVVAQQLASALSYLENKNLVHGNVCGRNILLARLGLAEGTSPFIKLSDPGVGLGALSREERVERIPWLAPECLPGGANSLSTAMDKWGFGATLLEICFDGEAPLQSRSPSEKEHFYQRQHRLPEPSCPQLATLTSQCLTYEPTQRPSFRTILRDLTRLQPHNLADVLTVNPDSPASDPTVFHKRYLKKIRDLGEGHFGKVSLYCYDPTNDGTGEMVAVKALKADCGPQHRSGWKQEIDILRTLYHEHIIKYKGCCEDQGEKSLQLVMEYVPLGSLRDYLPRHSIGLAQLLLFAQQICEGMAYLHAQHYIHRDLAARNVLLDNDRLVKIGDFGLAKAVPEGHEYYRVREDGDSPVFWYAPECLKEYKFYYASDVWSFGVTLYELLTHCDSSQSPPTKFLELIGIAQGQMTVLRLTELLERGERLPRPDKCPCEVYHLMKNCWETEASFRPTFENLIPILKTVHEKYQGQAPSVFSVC

As for `CNc1nc(Nc2cnn(CCCCCC(=O)NO)c2)ncc1Cl`, the figures for the IC50 in assay [1] and in assay [2] were 36 nM and 104 nM, respectively.

Consider `O=C(NO)c1ccc(Cn2cc(Nc3ncc(Cl)c(Nc4ccc(F)cc4)n3)cn2)cc1`, for which the concentration for half-maximal inhibition (IC50) in assay [1] was 21 nM; in assay [2], 62 nM; in assay [3] it was 730 nM; in assay [4], 13 nM; in assay [5], 120 nM.

As for `O=C(CCCCn1cc(Nc2ncc(Cl)c(Nc3ccc(F)cc3)n2)cn1)NO`, the IC50 was found to be 46 nM in assay [1]; 569 nM in assay [2]; 1400 nM in assay [3]; 310 nM in assay [4]; 5100 nM in assay [5].

Consider `O=C(CCCCCn1cc(Nc2ncc(Cl)c(Nc3cccc(Cl)c3)n2)cn1)NO`, for which the IC50 in assay [6] was 580 nM; in assay [7], 80 nM; in [1], 7 nM; in [2], 4 nM; in assay [8], 80 nM; in assay [9], 50 nM.

Regarding `O=C(CCCCCn1cc(Nc2ncc(Cl)c(Nc3ccccc3Cl)n2)cn1)NO`, the IC50 in assay [6] was determined as 1810 nM; in assay [7] it was 430 nM; in assay [1] it was 18 nM; in [2], 18 nM; in assay [8], 630 nM; in assay [9], 310 nM.

On to `CNc1nc(Nc2cnn(CCCCCCC(=O)NO)c2)ncc1C(F)(F)F`, for which the IC50 in [1] came to 85 nM; in assay [2] it was 37 nM.

With `O=C(CCCCCCn1cc(Nc2ncc(Cl)c(N3CCCCC3)n2)cn1)NO`, the IC50 in [1] was found to be 50 nM; in [2], 40 nM; in assay [10], 30 nM; in assay [11], 3.7 nM; in assay [12], 60 nM.

For the compound `O=C(CCCCCCCn1cc(Nc2ncc(Cl)c(Nc3ccc(F)cc3)n2)cn1)NO`, the IC50 in assay [1] is 61 nM; in assay [2], 38 nM; in assay [3] it was 430 nM; in assay [4], 300 nM; in [5], 1700 nM.

For `O=C(CCCCCCn1cc(Nc2ncc(Cl)c(Nc3ccccc3Cl)n2)cn1)NO`, the half-inhibitory concentration (IC50) came to 860 nM in assay [6]; 340 nM in [7]; 46 nM in assay [1]; 10 nM in assay [2]; 510 nM in assay [8]; 250 nM in assay [9].

With `O=C(CCCCCCn1cc(Nc2ncc(C(F)(F)F)c(Nc3ccc(F)cc3)n2)cn1)NO`, the IC50 is 480 nM in assay [6]; 420 nM in assay [7]; > 100 nM in assay [1]; 41 nM in assay [2]; 240 nM in assay [8].

Regarding `O=C(/C=C/c1ccc(Cn2cc(Nc3ncc(Cl)c(Nc4ccc(F)cc4)n3)cn2)cc1)NO`, the IC50 was found to be 1030 nM in assay [6]; 600 nM in assay [7]; 43 nM in assay [1]; 144 nM in assay [2]; 1000 nM in [3]; 63 nM in assay [4]. For the same compound, the results for the IC50 in assay [5], in assay [8] and in assay [9] were 14100 nM, 330 nM and 150 nM, respectively.

In the case of `O=C(CCCCCCn1cc(Nc2ncc(Cl)c(Nc3ccccc3)n2)cn1)NO`, the half-maximal inhibitory concentration (IC50) in assay [6] came to 420 nM; in assay [7] it was 180 nM; in assay [1], 12 nM; in [2], 19 nM; in assay [8], 160 nM; in assay [9], 90 nM.

For the compound `O=C(CCCn1cc(Nc2ncc(Cl)c(Nc3ccc(F)cc3)n2)cn1)NO`, the IC50 was 10 nM in [1] and > 10000 nM in assay [2].

As for `O=C(CCCCCCn1cc(Nc2nccc(Nc3ccc(F)cc3)n2)cn1)NO`, the concentration for half-maximal inhibition (IC50) in [1] was > 100 nM; in assay [2], 18 nM.

In the case of `O=C(CCn1cc(Nc2ncc(Cl)c(Nc3ccc(F)cc3)n2)cn1)NO`, the values for the half-inhibitory concentration (IC50) in [1] and in [2] were 22 nM and > 10000 nM, respectively.

Turning to `O=C(CCCCCn1cc(Nc2ncc(Cl)c(Nc3ccc(F)cc3)n2)cn1)NO`, the concentration for half-maximal inhibition (IC50) in assay [6] came out at 420 nM; in [7] it was 150 nM; in assay [1], 5 nM; in assay [2], 26 nM; in [8] it was 120 nM; in assay [9], 60 nM.

Turning to `CCCNc1nc(Nc2cnn(CCCCCCC(=O)NO)c2)ncc1Cl`, the IC50 in assay [1] came to 30 nM; in assay [2], 26 nM.

Regarding `O=C(CCCCCCn1cc(Nc2ncc(Cl)c(N3CCOCC3)n2)cn1)NO`, the IC50 was found to be 910 nM in assay [6]; 470 nM in assay [7]; 20 nM in assay [1]; 37 nM in assay [2]; 320 nM in [8]; 170 nM in assay [9].
